These results are taken from ChEMBL document CHEMBL4052805, “Discovery of novel 4(1H)-quinolone derivatives as potential antiproliferative and apoptosis inducing agents” (Bioorg Med Chem Lett, 2017).

Molecules are shown by their SMILES. Where a name gives a salt, the structure may show the parent alone. Active and inactive are the calls of the source. No cut-off for these calls is given here.

One assay concerns HeLa. The assay can be described thus: Cytotoxicity against human HeLa cells assessed as reduction in cell viability after 24 hrs by MTT assay. A general note: Tetrazolium dyes change colour on reduction, which living cells bring about.
A further assay relates to HCT-8. Nature of the assay: Cytotoxicity against human HCT8 cells assessed as reduction in cell viability after 24 hrs by MTT assay. Particulars: HCT-8, 24 h.
The test system of another assay is BGC-823. The assay can be described thus: Cytotoxicity against human BGC823 cells assessed as reduction in cell viability after 24 hrs by MTT assay. The following applies: BGC-823, 24 h.
The next assay concerns HEp-2. Nature of the assay: Cytotoxicity against human Hep2 cells assessed as reduction in cell viability after 24 hrs by MTT assay. The following applies: HEp-2, 24 h.
For another assay, the system named is PC-3. Nature of the assay: Cytotoxicity against human PC3 cells assessed as reduction in cell viability after 24 hrs by MTT assay. The following applies: PC-3, 24 h.
The next assay relates to MCF7. Nature of the assay: Cytotoxicity against human MCF7 cells assessed as reduction in cell viability after 24 hrs by MTT assay. The following applies: MCF7, 24 h.
Assay [1] has as its system HepG2. Nature of the assay: Cytotoxicity against human HepG2 cells assessed as reduction in cell viability after 24 hrs by MTT assay. Particulars: HepG2, 24 h.
The subject of assay [2] is HepG2. Nature of the assay: Induction of DNA damage in human HepG2 cells assessed as increase in PARP level after 24 hrs by Western blot analysis. Format: functional, cell-based.
For assay [3], the system named is HepG2. The assay can be described thus: Induction of apoptosis in human HepG2 cells assessed as late apoptotic cells at 10 ug/ml after 24 hrs by annexin V-FITC/propidium iodide staining based flow cytometry (reference value: 3.50%). Type of assay: functional. In general terms: In flow cytometry, cells or beads pass a laser one at a time.
For assay [4], the system named is HepG2. Nature of the assay: Induction of apoptosis in human HepG2 cells assessed as necrotic cells at 20 ug/ml after 24 hrs by annexin V-FITC/propidium iodide staining based flow cytometry (reference value: 0.36%). Format: functional.
The subject of assay [5] is HepG2. Nature of the assay: Induction of apoptosis in human HepG2 cells assessed as early apoptotic cells at 20 ug/ml after 24 hrs by annexin V-FITC/propidium iodide staining based flow cytometry (reference value: 6.56%). Format: functional.
In assay [6] the test system is HepG2. The assay can be described thus: Induction of apoptosis in human HepG2 cells assessed as increase in Bak protein expression at 10 to 20 ug/ml after 24 hrs by Western blot analysis. Format: functional, cell-based.
For assay [7], the system named is HepG2. The assay can be described thus: Cell cycle arrest in human HepG2 cells assessed as accumulation at G2/M phase after 24 hrs by propidium iodide staining based flow cytometry. Type of assay: functional.
Assay [8] concerns HepG2. The assay can be described thus: Increase in p53 expression in human HepG2 cells at 10 to 20 ug/ml after 24 hrs by Western blot analysis. Type of assay: functional, cell-based.
Assay [9] deals with HepG2. The assay can be described thus: Induction of apoptosis in human HepG2 cells after 24 hrs by annexin V-FITC/propidium iodide staining based flow cytometry. Type of assay: functional, cell-based.
The target of assay [10] is Cellular tumor antigen p53 (Homo sapiens) (UniProt P04637). The assay can be described thus: Activation of p53 in human HepG2 cells assessed as increase in p21 expression at 10 to 20 ug/ml after 24 hrs by Western blot analysis. Type of assay: cell-based.
Cellular tumor antigen p53 (Homo sapiens), sequence (P04637 whole entry, looked up): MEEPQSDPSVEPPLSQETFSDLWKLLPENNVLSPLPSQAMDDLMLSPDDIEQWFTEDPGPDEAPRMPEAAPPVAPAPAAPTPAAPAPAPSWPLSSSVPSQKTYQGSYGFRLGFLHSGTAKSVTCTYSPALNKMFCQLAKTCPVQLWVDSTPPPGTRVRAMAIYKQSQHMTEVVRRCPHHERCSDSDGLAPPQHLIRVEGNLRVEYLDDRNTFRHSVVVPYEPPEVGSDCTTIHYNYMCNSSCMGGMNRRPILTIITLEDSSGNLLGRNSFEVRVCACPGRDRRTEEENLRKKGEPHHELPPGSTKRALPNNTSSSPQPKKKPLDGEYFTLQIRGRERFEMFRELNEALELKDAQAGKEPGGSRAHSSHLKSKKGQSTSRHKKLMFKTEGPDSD
Assay [11] has as its system HepG2. The assay can be described thus: Induction of DNA damage in human HepG2 cells assessed as increase in caspase-3 level after 24 hrs by Western blot analysis. Type of assay: functional, cell-based.
The test system of assay [12] is HepG2. Nature of the assay: Induction of apoptosis in human HepG2 cells assessed as viable cells at 10 ug/ml after 24 hrs by annexin V-FITC/propidium iodide staining based flow cytometry (reference value: 89.59%). Type of assay: functional. The following applies: HepG2, 24 h, read-out: Activity.
Assay [13] deals with HepG2. The assay can be described thus: Induction of apoptosis in human HepG2 cells assessed as late apoptotic cells at 20 ug/ml after 24 hrs by annexin V-FITC/propidium iodide staining based flow cytometry (reference value: 3.50%). Type of assay: functional.
The test system of assay [14] is HepG2. The assay can be described thus: Induction of apoptosis in human HepG2 cells assessed as necrotic cells at 10 ug/ml after 24 hrs by annexin V-FITC/propidium iodide staining based flow cytometry (reference value: 0.36%). Type of assay: functional.
For assay [15], the system named is HepG2. The assay can be described thus: Antiproliferative activity against human HepG2 cells up to 100 uM by CCK-8 assay. Format: functional, cell-based. The following applies: TDE = time-dependent effect. The essentials:
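HepG2 cells were seeded and left 24 h, then treated with a range of compound concentrations for 24 h. Viability was read by CCK-8 assay.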

Assay [16] deals with HepG2. The assay can be described thus: Induction of apoptosis in human HepG2 cells assessed as early apoptotic cells at 10 ug/ml after 24 hrs by annexin V-FITC/propidium iodide staining based flow cytometry (reference value: 6.56%). Format: functional.
Assay [17] deals with HepG2. The assay can be described thus: Induction of apoptosis in human HepG2 cells assessed as viable cells at 20 ug/ml after 24 hrs by annexin V-FITC/propidium iodide staining based flow cytometry (reference value: 89.59%). The following applies: HepG2, 24 h, read-out: Activity. Format: functional.
Assay [18] deals with HepG2. Nature of the assay: Anticlonogenic activity against human HepG2 cells at 10 uM treated for 24 hrs measured after 6 days by crystal violet staining based assay. Format: functional, cell-based.
Assay [19] has as its target Cellular tumor antigen p53 (Homo sapiens) (UniProt P04637). Nature of the assay: Activation of p53 (unknown origin) transfected in human HepG2 cells at 4 uM after 24 hrs by dual-luciferase assay relative to control. Format: cell-based. Summed up:
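HepG2 cells transfected with the pathway reporter for 24 h, then exposed to 4 μM compound for a further 24 h; reporter activity read by dual-luciferase assay.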

The subject of assay [20] is HepG2. The assay can be described thus: Downregulation of CDK1 expression in human HepG2 cells after 24 hrs by Western blot analysis. Format: functional, cell-based. (In western blotting, separated proteins are transferred to a membrane and probed.)
For assay [21], the system named is HepG2. The assay can be described thus: Downregulation of cyclin B1 expression in human HepG2 cells after 24 hrs by Western blot analysis. Type of assay: functional, cell-based.

As for `NCCCNC(=O)c1cn(Cc2ccccc2)c2cc(Cl)ccc2c1=O`, the IC50 is 4.54 µM with HeLa; 14.5 µM in the assay with HCT-8; 6.71 µM in the assay with BGC-823; 8.31 µM in the assay on HEp-2; 9.12 µM in the assay on PC-3; 5.02 µM in the assay on MCF7. In the assay with HepG2 [1], the IC50 came to 5.42 µM.

For the compound `C=CCn1cc(C(=O)NCCCN)c(=O)c2ccc(Cl)cc21`, the IC50 in the assay on HeLa amounted to 22.4 µM; in the assay on HCT-8, 34.7 µM; with BGC-823, 20 µM; with HEp-2, 36.5 µM; in the assay on PC-3 it was 13.2 µM; in the assay with MCF7, 31.6 µM. Also, in the assay on HepG2 [1], the IC50 turned out to be 17 µM.

With `Cl.NCCCNC(=O)c1cn(CCCc2ccccc2)c2cc(Cl)ccc2c1=O`, the Activity entry is “Dose-dependent effect” in the assay with HepG2 [2]; 3.71% with HepG2 [3]; 4.5% in the assay on HepG2 [4]; 10.72% with HepG2 [5]; “Dose-dependent effect” in the assay on HepG2 [7]; “Dose-dependent effect” in the assay with HepG2 [9]. In addition, the Activity result with HepG2 [11] was “Dose-dependent effect”; with HepG2 [13] it was 18.44%; in the assay with HepG2 [14] it was 0.75%; with HepG2 [15], “Tde”; in the assay on HepG2 [16], 7.01%; in the assay with HepG2 [20], “Dose-dependent effect”. Also, in the assay with HepG2 [21], the Activity entry was “Dose-dependent effect”. In addition, the IC50 in the assay on HeLa was found to be 2.31 µM; with HCT-8, 6.03 µM; with BGC-823, 3.2 µM; in the assay with HEp-2, 3.24 µM; in the assay on PC-3 it was 6.92 µM; in the assay on MCF7, 3.12 µM. Also, the IC50 in the assay on HepG2 [1] is less than 1 µM. Further, the outcome (with HepG2 [6]; in the assay on HepG2 [8]; in assay [10]; in the assay on HepG2 [18]) was Active. Also, in the assay with HepG2 [12], the viability at 10 µg/mL amounted to 88.5%. Moreover, the viability at 20 µg/mL with HepG2 [17] came out at 66.3%. In [19], the fold change (FC) came to 1.5.

For the compound `COc1cccc2c1C(=O)c1c(O)c3c(c(O)c1C2=O)C[C@@](O)(C(=O)CO)C[C@@H]3O[C@H]1C[C@H](N)[C@H](O)[C@H](C)O1` [DOXORUBICIN HYDROCHLORIDE], the IC50 in the assay on HeLa, in the assay on HCT-8, with BGC-823, with HEp-2, in the assay with PC-3 and in the assay on MCF7 was less than 1 µM in each case. Also, the IC50 in the assay on HepG2 [1] was less than 1 µM.

Take `CCn1cc(C(=O)NCCCN)c(=O)c2ccc(Cl)cc21`: the half-inhibitory concentration (IC50) in the assay with HeLa was 20 µM; with HCT-8, 31.6 µM; in the assay with BGC-823, 30.2 µM; in the assay on HEp-2, 28.2 µM; in the assay on PC-3, 12.6 µM; with MCF7, 35.5 µM. Also, in the assay on HepG2 [1], the IC50 stood at 13.8 µM.

On to `Oc1ccnc2cc(Cl)ccc12`, for which the IC50 with HeLa, in the assay with HCT-8, in the assay with BGC-823, with HEp-2, in the assay with PC-3 and with MCF7 was greater than 50 µM throughout. Also, the IC50 in the assay with HepG2 [1] is greater than 50 µM.

Turning to `CCCCn1cc(C(=O)NCCCN)c(=O)c2ccc(Cl)cc21`, the IC50 worked out at 15 µM in the assay with HeLa; 22.3 µM in the assay on HCT-8; 16.6 µM in the assay on BGC-823; 21.7 µM in the assay with HEp-2; 12 µM with PC-3; 12.6 µM with MCF7. The IC50 with HepG2 [1] is 5.23 µM.

For orientation: IC50 means the point on the concentration scale where inhibition reaches its midpoint.
